High-throughput results from PubChem BioAssay.
Statin myotox sup – suppression of simvastatin myotoxicity | rescue of ATP level, % at 7.49 µM | C2C12 myotubes + simvastatin, ATP luminescence, 48 h; scaled: DMSO 0, geranylgeraniol control 100 | AID 602340 | 0.78% of 330,000 active;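 active means mean ATP rescue above about 67%, or every replicate alone reaching that limit, limit read from the data, passing the limit was not always enough; inconclusive means no clear call, values can overlap the other calls; inactive means mean under the limit and some replicate under it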;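 further: myotubes were challenged with 10 µM simvastatin during compound exposure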
DENV2 CPE rescue – DENV2-induced cell death inhibition | 1.7% of 350,000 active | AID 651640 | DENV2-infected cells, cytopathic effect rescue, plate reader | CPE inhibition, % at 9.99 µM; in the data active means CPE inhibition above about 20%, passing the limit was not always enough; inconclusive means no clear call, values can overlap the other calls; tested in BHK-21 cells
E-selectin induc – E-selectin induction on HUVECs. activation, % at 7.58 µM. 0.37% of 260,000 active. AID 686992. P16581. HUVEC E-selectin immunofluorescence imaging; normalized: neutral wells 0, TNF-alpha wells 100;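 active means mean E-selectin-positive cell signal at least 10% of the positive control, reached in at least 60% of replicates, without over 20% cell loss; inconclusive means no rule given, readout overlaps actives, possibly toxicity-flagged; inactive means the rest, including those meeting only one limit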
Target sequence (P16581 whole entry, looked up): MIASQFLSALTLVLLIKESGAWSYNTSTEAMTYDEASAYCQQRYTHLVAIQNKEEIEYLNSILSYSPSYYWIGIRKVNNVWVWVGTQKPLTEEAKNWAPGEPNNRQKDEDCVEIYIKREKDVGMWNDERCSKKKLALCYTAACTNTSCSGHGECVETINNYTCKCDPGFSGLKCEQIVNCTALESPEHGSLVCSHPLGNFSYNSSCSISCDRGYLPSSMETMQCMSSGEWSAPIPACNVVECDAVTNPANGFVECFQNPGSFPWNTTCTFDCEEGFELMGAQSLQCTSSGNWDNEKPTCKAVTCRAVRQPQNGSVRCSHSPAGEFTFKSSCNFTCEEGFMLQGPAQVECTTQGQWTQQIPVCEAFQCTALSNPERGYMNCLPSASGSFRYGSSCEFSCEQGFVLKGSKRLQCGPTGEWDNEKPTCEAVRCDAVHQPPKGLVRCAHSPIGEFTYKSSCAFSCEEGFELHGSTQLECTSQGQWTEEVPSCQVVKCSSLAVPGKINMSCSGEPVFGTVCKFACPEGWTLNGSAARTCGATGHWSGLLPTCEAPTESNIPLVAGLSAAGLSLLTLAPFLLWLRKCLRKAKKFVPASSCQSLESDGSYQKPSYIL
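Read-out: % PE-positive cells | Test system: HUVEC | Doses: One compound dose added by pin transfer | Buffer or medium: EGM-2 over gelatin coat | Signal: Immunofluorescence imaging | Benchmarks: TNF-alpha, DMSO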
Each line names hits and unclear results; the compound was inactive in the other large screens. Hits are enriched below; roughly 2.2% of the tested compounds scored in any of these assays.

Cc1cc(NC(=O)c2ccc(N3C(=O)CCC3=O)cc2)no1	Statin myotox sup 115.2 (no result: DENV2 CPE rescue, E-selectin induc)
CCc1ccccc1SCc1noc(C(=O)NCC2CCCO2)c1C(=O)O (configuration not stated)	none (no result: DENV2 CPE rescue)
O=C(NC[C@H]1CC[C@H]2[C@H](CN2Cc2ccc(Oc3ccccc3)cc2)O1)C1CCOCC1	none (no result: Statin myotox sup, E-selectin induc)
COc1ccc(CCC(=O)Nc2cc(S(=O)(=O)N3CCOCC3)ccc2OC(C)C)cc1	DENV2 CPE rescue 70.4
CCCCC[C@H](C)N1C[C@@H](COCc2ccccc2)Oc2cc(N3CC[C@H](N(C)C)C3)ccc2S1(=O)=O	DENV2 CPE rescue 61.0 (no result: Statin myotox sup)
C[C@@H]1CCCCO[C@H](CN(C)C(=O)Nc2ccc(F)cc2)[C@@H](C)CN([C@H](C)CO)C(=O)c2cc(NS(=O)(=O)c3cccs3)ccc2O1	DENV2 CPE rescue 22.4
Nc1nn(S(=O)(=O)c2cccc3nsnc23)cc1-c1ccc(Br)cc1	Statin myotox sup 95.5 (no result: DENV2 CPE rescue, E-selectin induc)
Cc1c(C(=O)N2CCc3ccccc32)oc2c1C(=O)CC(C)(C)C2	Statin myotox sup 112.1 (no result: DENV2 CPE rescue, E-selectin induc)
C[C@@H]1CN([C@@H](C)CO)C(=O)Cc2cc(NC(=O)Cc3cn(C)c4ccccc34)ccc2O[C@@H]1CN(C)Cc1ccccc1	none
C[C@@H]1CCCCO[C@@H](CN(C)C(=O)Nc2ccc(C(F)(F)F)cc2)[C@@H](C)CN([C@H](C)CO)C(=O)c2cc(NS(=O)(=O)c3cn(C)cn3)ccc2O1	none (no result: Statin myotox sup)
C[C@H]1CN([C@@H](C)CO)C(=O)c2cc(N(C)C)ccc2O[C@@H]1CN(C)C	none (no result: DENV2 CPE rescue, E-selectin induc)
CCCCCCOC(=O)C(C#N)c1nc2ccccc2nc1N1CCCCC1 (configuration not stated)	none (no result: DENV2 CPE rescue, E-selectin induc)
C[C@H]1CN([C@@H](C)CO)C(=O)Cc2cc(NC(=O)NC3CCCCC3)ccc2O[C@@H]1CN(C)Cc1ccc(Cl)c(Cl)c1	E-selectin induc inconclusive
O=C(NCC(c1cccs1)N1CCOCC1)C1CCN(S(=O)(=O)c2cccc(C(F)(F)F)c2)CC1 (configuration not stated)	none (no result: Statin myotox sup, E-selectin induc)
C[C@H]1CN([C@@H](C)CO)C(=O)c2cccc(NC(=O)Nc3cccc4ccccc34)c2O[C@H]1CN(C)Cc1ccccc1	none
COc1ccc(C(C(=O)NCc2ccccc2)n2c(-c3ccccn3)nc3ccccc32)cc1 (configuration not stated)	none (no result: Statin myotox sup)
O=C(NC(Cc1ccccc1)c1nc2ccccc2[nH]1)c1cccc([N+](=O)[O-])c1 (configuration not stated)	E-selectin induc 83.2 (no result: Statin myotox sup, DENV2 CPE rescue)
CC(C)CC(OC(=O)c1cccs1)C(=O)NCc1ccco1 (configuration not stated)	none (no result: DENV2 CPE rescue, E-selectin induc)
CN(C)CC(=O)N[C@@H]1CC[C@@H](CCn2cc(C3CCCC3)nn2)O[C@H]1CO	none
CC1(C)CC(=O)N(CC(=O)O)c2ccccc2S1(=O)=O	DENV2 CPE rescue 33.8 (no result: E-selectin induc)
C[C@H](CO)N1C[C@H](C)[C@@H](CN(C)Cc2ccc(C(=O)O)cc2)Oc2ccc(NC(=O)c3ccncc3)cc2C1=O	none (no result: E-selectin induc)
COc1ccc([C@H]2/C=C\CN(C(=O)CC(C)(C)C)[C@@H](C)C(=O)N2Cc2ccc(F)cc2)cc1	none
CO[C@@H]1CN(C)C(=O)c2cc(NC(C)=O)ccc2OC[C@@H](C)N(Cc2cccnc2)C[C@@H]1C	none (no result: DENV2 CPE rescue)
CCCC#Cc1cnc2c(c1)C(=O)N([C@@H](C)CO)C[C@@H](C)[C@@H](CN(C)S(C)(=O)=O)O2	none
O=C(Cn1ncc2c3ccccc3n(Cc3cccc(Cl)c3)c2c1=O)NCC1CCCO1 (configuration not stated)	Statin myotox sup 100.0
CCc1nc(N2[C@H](C#N)[C@@H](c3ccccc3-c3ccc(F)cc3)[C@H]2CO)sc1C	none (no result: Statin myotox sup)
O=C1C=C(O)c2cccc(O)c2C1=O	DENV2 CPE rescue 44 (no result: E-selectin induc)
COc1cccc(S(=O)(=O)N[C@H]2C=C[C@H](CC(=O)NCc3ccncc3)O[C@H]2CO)c1	DENV2 CPE rescue 28 (no result: Statin myotox sup)
CCCNC(=O)N1[C@@H](CO)[C@H](c2ccccc2)[C@@H]1CNC(=O)c1ccc(F)cc1	none (no result: DENV2 CPE rescue)
N#C[C@@H]1[C@H](c2ccc(-c3cncnc3)cc2)[C@@H](CO)N1C(=O)CN1CCOCC1	DENV2 CPE rescue 50
O=C1C=C(c2cccc(Cl)c2)C[C@@H](c2ccc(Cl)cc2)C1	none
COc1ccc(S(=O)(=O)Nc2ccc3c(c2)C(=O)N([C@H](C)CO)C[C@@H](C)[C@H](CN(C)Cc2ccc(C(=O)O)cc2)OCCCC[C@@H](C)O3)cc1	none (no result: Statin myotox sup)
CN1C(=O)c2cc(NC(=O)c3ccc4c(c3)OCO4)ccc2OC[C@H]2O[C@@H](CC(=O)O)CC[C@@H]21	DENV2 CPE rescue 40
O=C(NCC[C@@H]1CC[C@H](NC(=O)c2cccnc2)[C@@H](CO)O1)Nc1ccc(Cl)cc1	none
CCOC(=O)c1c(-c2ccccc2)oc2ccc(OCC(=O)O)cc12	none (no result: Statin myotox sup)
C[C@H](CO)N1C[C@H](C)[C@@H](CN(C)C(=O)Nc2ccc(C(F)(F)F)cc2)Oc2ccc(NC(=O)Cc3cn(C)c4ccccc34)cc2CC1=O	E-selectin induc 34.4
CCOC(=O)N1CCN(S(=O)(=O)c2cccs2)CC1	none (no result: DENV2 CPE rescue, E-selectin induc)
C[C@@H]1CN([C@@H](C)CO)C(=O)Cc2cc(NC(=O)CCC(F)(F)F)ccc2O[C@H]1CN(C)S(=O)(=O)c1ccc(Cl)cc1	DENV2 CPE rescue inconclusive
C[C@H](CO)N1C[C@H](C)[C@H](CN(C)C(=O)CN(C)C)Oc2ncc(-c3ccc(F)cc3)cc2C1=O	none
CO[C@H]1CN(C)C(=O)c2cc(NC(=O)C3CCOCC3)ccc2OC[C@H](C)N(C(C)=O)C[C@H]1C	none (no result: DENV2 CPE rescue)
CNC[C@@H]1Oc2ccc(NS(C)(=O)=O)cc2C(=O)N([C@@H](C)CO)C[C@H]1C	none
COc1cccc(S(=O)(=O)N[C@@H]2C=C[C@H](CC(=O)NCc3ccc(F)cc3)O[C@H]2CO)c1	none
CN1C(=O)c2cc(NC(=O)c3ccc(F)cc3)ccc2OC[C@@H]2O[C@@H](CC(=O)O)CC[C@@H]21	none
C[C@H]1CN([C@@H](C)CO)C(=O)c2cccc(NS(=O)(=O)c3cccs3)c2O[C@H]1CN(C)C(=O)Nc1ccc(C(F)(F)F)cc1	none
C[C@@H]1CCCCO[C@H](CN(C)Cc2ccc(C(=O)O)cc2)[C@H](C)CN([C@H](C)CO)C(=O)c2cc(NC(=O)Nc3ccccc3)ccc2O1	none (no result: Statin myotox sup, E-selectin induc)
CC(=C\c1ccco1)/C=C(\C#N)C(=O)NCCc1c[nH]c2ccccc12	DENV2 CPE rescue 58.3 (no result: Statin myotox sup)
COc1ccc(NC(=O)Nc2ccc3c(c2)C(=O)N([C@@H](C)CO)C[C@@H](C)[C@H](CN(C)S(=O)(=O)c2ccc(Cl)cc2)OCCCC[C@@H](C)O3)cc1	DENV2 CPE rescue 36 (no result: Statin myotox sup, E-selectin induc)
Cc1noc(C)c1NC(=O)Nc1cccc2c1O[C@H](CN(C)Cc1ccc3c(c1)OCO3)[C@@H](C)CN([C@H](C)CO)C2=O	none
COC(=O)C1(C(=O)OC)c2ncccc2N(S(=O)(=O)c2ccc(C)cc2)C1CC(=O)c1ccccc1 (configuration not stated)	DENV2 CPE rescue 21 (no result: Statin myotox sup)
CCN(CC)C(=O)c1[nH]cnc1C(=O)NCC(=O)OC(C)(C)C	Statin myotox sup 93.2 (no result: E-selectin induc)
C[C@H]1CN([C@@H](C)CO)C(=O)Cc2cc(NC(=O)Cc3cn(C)c4ccccc34)ccc2O[C@@H]1CN(C)C	DENV2 CPE rescue inconclusive
CCC(OC(=O)c1cccs1)C(=O)NCc1ccco1 (configuration not stated)	Statin myotox sup 102.1 (no result: DENV2 CPE rescue, E-selectin induc)
COc1cccc(-c2ccc([C@H]3[C@@H](CO)N4C(=O)CNC[C@@H]34)cc2)c1	none (no result: Statin myotox sup)
OCCNc1nc(-c2ccccc2)c2cc(Br)ccc2n1	none
C[C@H]1CN([C@@H](C)CO)C(=O)c2cc(NC(=O)Cn3cnnn3)ccc2O[C@@H]1CN(C)Cc1ccccc1	none
